Our source for the IC50 and inhibition values is ChEMBL document CHEMBL1126713, “Nonpeptide angiotensin II receptor antagonists. 1. Synthesis and in vitro structure-activity relationships of 4-[[[(1H-pyrrol-1-ylacetyl)amino]phenyl]methyl]imidazole derivatives as angiotensin II receptor antagonists” (J Med Chem, 1993).

A word on the IC50: it is the midpoint of a concentration-inhibition curve. The inhibition is the share of the control response that was lost under treatment.

One assay is filed under the species Oryctolagus cuniculus. As to the kind of experiment: Inhibition of Angiotensin II induced contraction of isolated rabbit aortic rings. In kind it is functional. The note with it: Aorta. In short, it runs like this: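 Thoracic aortic rings, 4–5 mm, from New Zealand White rabbits (3–4 kg) were held in PSS at 37 °C under 95% O2/5% CO2, with isometric force recorded. Rings were equilibrated 1.5 h, primed with 122 mM KCl and given two 10^-8 M AII control contractions. Compound in DMSO was incubated 10 min before the AII concentration–response was repeated. IC50 is the concentration halving AII contraction relative to the averaged controls.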

For assay [1], the target named is T1, Type-1 angiotensin II receptor B (Rattus norvegicus, UniProt P29089).
T1 sequence (P29089 whole entry): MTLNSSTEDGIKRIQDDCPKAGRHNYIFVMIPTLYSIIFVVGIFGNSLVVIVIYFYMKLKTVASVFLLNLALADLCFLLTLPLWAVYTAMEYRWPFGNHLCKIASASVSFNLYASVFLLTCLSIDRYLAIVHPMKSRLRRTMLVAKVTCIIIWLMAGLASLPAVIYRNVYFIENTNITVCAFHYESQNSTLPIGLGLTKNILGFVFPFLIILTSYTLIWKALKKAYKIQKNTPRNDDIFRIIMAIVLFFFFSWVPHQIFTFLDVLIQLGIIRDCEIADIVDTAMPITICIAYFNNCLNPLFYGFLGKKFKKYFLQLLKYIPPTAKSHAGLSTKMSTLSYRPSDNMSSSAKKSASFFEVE
As to the kind of experiment: Binding affinity against angiotensin II receptor type 1 (AT1) from rat liver. Put shortly: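 Compounds were added from DMSO at 100× the final concentration. Samples were filtered on glass-fiber filters presoaked in Tris pH 7.7 with bacitracin and scintillation-counted. Nonspecific binding used 10 μM saralasin. IC50 came from nonlinear mass-action fits of five or six doses or more (mean ± SEM).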

Assay [2] concerns the target T2, Type-1 angiotensin II receptor B (Rattus norvegicus) (UniProt P29089).
T2 sequence (whole entry): T1 sequence (P29089 whole entry)
As to the kind of experiment: Binding affinity against angiotensin II (AT1 receptor) from rat liver expressed as % inhibition at 10 e -7 M.

For `CCCCc1nc(Cl)c(CC(=O)O)n1Cc1ccc(NC(=O)[C@H](Cc2ccccc2)n2cccc2C(=O)O)cc1`, the IC50 in the assay listed under Oryctolagus cuniculus was 0.52 µM.

For `CCCCc1nc(Cl)c(CO)n1Cc1ccc(NC(=O)Cn2cccc2C(=O)OC)cc1`, the IC50 in assay [1] is 8.37 µM.

In assay [1], `CCCCc1nc(Cl)c(CC(=O)OC)n1Cc1ccc(NC(=O)[C@H](Cc2cccs2)n2cccc2C(=O)OC)cc1` yielded an IC50 of 0.8 µM.

In turn, `CCCCc1nc(Cl)c(CO)n1Cc1ccc(NC(=O)[C@H](Cc2ccccc2)n2cccc2)cc1` gave an inhibition in assay [2] of 8.1%.

The compound `CCCCc1nc2c(C)cccc2n1Cc1ccc(NC(=O)[C@H](Cc2ccccc2)n2cccc2C(=O)O)cc1` came in with an IC50 in assay [1] of 0.93 µM.

In assay [2], `CCCCc1nc(Cl)c(CC(=O)O)n1Cc1ccc(NC(=O)CCc2ccccc2)cc1` yielded an inhibition of 7.8%.

In assay [1], `CCCCc1nc(Cl)c(CO)n1Cc1ccc(NC(=O)[C@H](CCCC)n2cccc2C(=O)OC)cc1` returned an IC50 of 0.59 µM.

As for `CCCCc1nc(Cl)c(CC(=O)OC)n1Cc1ccc(NC(=O)[C@H](Cc2ccccc2)n2cccc2C)cc1`, the inhibition in assay [2] was 14.8%.

With `CCCCc1nc(Cl)c(CO)n1Cc1ccc(NC(=O)C(C#N)Cc2ccccc2)cc1` (configuration not stated), in assay [1], the IC50 was 2.6 µM.

In assay [1], `CCCCc1nc(Cl)c(C(=O)O)n1Cc1ccc(NC(=O)[C@H](Cc2cccs2)n2cccc2C(=O)O)cc1` yielded an IC50 of 0.18 µM.

Compound `CCCCc1nc(Cl)c(CO)n1Cc1ccc(NC(=O)C(=O)c2ccccc2)cc1` registered an IC50 in assay [1] of 10.9 µM.

Turning to `CCCCc1nc(Cl)c(CO)n1Cc1ccc(NC(=O)[C@H](Cc2ccccc2)n2cccc2C(=O)O)cc1`, the figures for the IC50 (in the assay listed under Oryctolagus cuniculus; in assay [1]) were 17 µM and 0.18 µM, respectively.

In assay [1], `CCCCc1nc(Cl)c(CC(=O)O)n1Cc1ccc(NC(=O)[C@H](Cc2ccccc2)n2c(C)ccc2C)cc1` returned an IC50 of 0.37 µM.

Take `CCCCc1nc(-n2cccc2)c(C(=O)O)n1Cc1ccc(NC(=O)[C@H](Cc2ccccc2)n2cccc2C(=O)O)cc1`: in assay [1], the concentration for half-maximal inhibition (IC50) is 0.34 µM.

`CCCCc1nc(Cl)c(CC(=O)OC)n1Cc1ccc(NC(=O)[C@H](Cc2ccccc2)n2cccc2C(=O)OC)cc1`: in assay [1], the IC50 stood at 0.5 µM. The IC50 values of the last two compounds are within 1.5-fold of each other.

Turning to `CCCCc1nc(Cl)c(CC(=O)O)n1Cc1ccc(NC(=O)[C@H](Cc2ccccc2)n2cccc2)cc1`, the IC50 in the assay filed under Oryctolagus cuniculus is 6.3 µM; in assay [1], 0.21 µM.

As to `CCCCc1nc(Cl)c(CC(=O)O)n1Cc1ccc(NC(=O)[C@H](Cc2ccccc2)n2cc(C#N)c3ccccc32)cc1`, in assay [1], the IC50 is 1.29 µM. In other words, the single-digit micromolar range.

With `CCCCc1nc(Cl)c(CO)n1Cc1ccc(NC(=O)[C@H](c2ccccc2)n2cccc2C(=O)OC)cc1`, the IC50 in assay [1] was 1.12 µM.

Regarding `CCCCc1nc(Cl)c(CC(=O)O)n1Cc1ccc(NC(=O)[C@H](Cc2ccccc2)n2cccc2C)cc1`, the IC50 in the assay listed under Oryctolagus cuniculus stood at 6.4 µM; in assay [1], 0.14 µM.

In assay [1], `CCCCc1nc(Cl)c(CC(=O)OC)n1Cc1ccc(NC(=O)[C@H](Cc2ccccc2)n2ccc(C(=O)OCC)c2C)cc1` yielded an IC50 of 1.47 µM.

With `CCCCc1ncc(C(=O)O)n1Cc1ccc(NC(=O)[C@H](Cc2ccccc2)n2cccc2C(=O)O)cc1`, the figures for the IC50 (in the assay listed under Oryctolagus cuniculus; in assay [1]) were 0.11 µM and 0.02 µM, respectively.

Compound `CCCCc1nc(Cl)c(CO)n1Cc1ccc(NC(=O)[C@H](Cc2ccccc2)n2cccc2C(=O)OC)cc1` had an IC50 in assay [1] of 0.21 µM.

For `CCc1nc2c(C)cc(C)nc2n1Cc1ccc(NC(=O)[C@H](Cc2ccccc2)n2cccc2C(=O)OC)cc1`, the IC50 in assay [1] stood at 0.33 µM. Against the preceding compound, the IC50 is about 1.6-fold higher.

The compound `CCCCc1nc(Cl)c(CCC(=O)OC)n1Cc1ccc(NC(=O)[C@H](Cc2ccccc2)n2cccc2C(=O)OC)cc1` came in with an IC50 in assay [1] of 0.21 µM.

`CCCCc1nc(Cl)c(CO)n1Cc1ccc(-c2ccccc2C(=O)O)cc1` showed an IC50 in assay [1] of 0.3 µM.

`CCCCc1nc(Cl)c(CC(=O)O)n1Cc1ccc(NC(=O)[C@H](Cc2ccccc2)n2ccc(C(=O)OCC)c2)cc1`: the concentration for half-maximal inhibition (IC50) in the assay filed under Oryctolagus cuniculus turned out to be 14 µM; in assay [1], 0.24 µM.

Turning to `CCCCc1nc(Cl)c(C(=O)O)n1Cc1ccc(NC(=O)[C@H](Cc2cccs2)n2cccc2)cc1`, in assay [1], the IC50 worked out at 0.67 µM.

`CCCCc1nc(Cl)c(C(=O)OC)n1Cc1ccc(NC(=O)[C@H](Cc2ccccc2)n2cccc2C(=O)OC)cc1` returned an inhibition in assay [2] of 15%.

Consider `CCCCc1nc(Cl)c(CC(=O)OC)n1Cc1ccc(NC(=O)[C@H](Cc2ccccc2)n2ccc(C(=O)OCC)c2)cc1`, for which the inhibition in assay [2] is 7.2%.

Take `CCCCc1nc(Cl)c(CO)n1Cc1ccc(NC(=O)C(Cc2ccccc2)c2nn[nH]n2)cc1` (configuration not stated): the half-inhibitory concentration (IC50) in assay [1] was determined as 2.6 µM.

Turning to `CCCCc1nc(Cl)c(CC(=O)O)n1Cc1ccc(NC(=O)[C@H](Cc2ccccc2)n2ccc(C(=O)OCC)c2C)cc1`, in assay [1], the IC50 was 0.14 µM.

Turning to `CCCCc1nc(Cl)c(C(=O)OC)n1Cc1ccc(NC(=O)[C@H](Cc2cccs2)n2cccc2)cc1`, in assay [2], the inhibition was found to be 2.5%.

On to `CCCCc1nc(Cl)c(CCC(=O)O)n1Cc1ccc(NC(=O)[C@H](Cc2ccccc2)n2cccc2C(=O)O)cc1`, for which the half-inhibitory concentration (IC50) worked out at 0.22 µM in the assay listed under Oryctolagus cuniculus and 0.022 µM in assay [1].

In assay [1], `CCCCc1nc(-n2cccc2)c(C(=O)OCC)n1Cc1ccc(NC(=O)[C@H](Cc2ccccc2)n2cccc2C(=O)O)cc1` gave an IC50 of 2.5 µM. That is a single-digit micromolar value.

The compound `CCCCc1nc(Cl)c(C(=O)O)n1Cc1ccc(-c2ccccc2C(=O)O)cc1` yielded an IC50 in assay [1] of 0.092 µM.

`CCCCc1ncc(C(=O)OC)n1Cc1ccc(NC(=O)[C@H](Cc2ccccc2)n2cccc2C(=O)OC)cc1` showed an inhibition in assay [2] of 33%.

`CCCCc1nc(Cl)c(CC(=O)O)n1Cc1ccc(NC(=O)[C@H](Cc2cccs2)n2cccc2C(=O)O)cc1` yielded an IC50 in assay [1] of 0.024 µM. This lies in the double-digit nanomolar range.

For the compound `CCCCc1nc(Cl)c(C(=O)O)n1Cc1ccc(NC(=O)[C@H](Cc2ccccc2)n2cccc2C(=O)O)cc1`, the IC50 in the assay listed under Oryctolagus cuniculus came out at 0.55 µM; in assay [1], 0.08 µM.

`CCCCc1nc(Cl)c(C(=O)OC)n1Cc1ccc(NC(=O)[C@H](Cc2cccs2)n2cccc2C(=O)OC)cc1` returned an inhibition in assay [2] of 11%.

The compound `CCc1nc2c(C)cc(C)nc2n1Cc1ccc(NC(=O)[C@H](Cc2ccccc2)n2cccc2C(=O)O)cc1` showed a half-maximal inhibitory concentration (IC50) in assay [1] of 0.06 µM.
